Experimental data reported in the EternaBench riboswitch data.

Tested on: MS2 coat protein
Assay: apparent Kd, MS2 coat protein; higher = weaker binding; RNA-MaP array; FMN 200 µM where present
Method in brief: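 The apparent Kd is the median of filtered binding-curve fits, one per cluster, to green signal normalised to red-channel RNA signal and control-cluster median Fmax. The clusters were on Illumina sequencing chips, and stalled E. coli RNA polymerase had transcribed the designs on them. Titration used SNAP-549-labelled MS2 coat protein from 0.7 or 1.5 nM, doubling to 3 µM, without and then with constant ligand, in 100 mM Tris-HCl pH 7.5, 80 mM KCl, 4 mM MgCl2, BSA, DTT, yeast tRNA and Tween-20.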

[1] = designed as: OFF switch for flavin mononucleotide, no ligand
[2] = ligand present: flavin mononucleotide, designed as: OFF switch for flavin mononucleotide
[3] = designed as: ON switch for flavin mononucleotide, no ligand
[4] = ligand present: flavin mononucleotide, designed as: ON switch for flavin mononucleotide

| Sequence | apparent Kd [1] | apparent Kd [2] | apparent Kd [3] | apparent Kd [4] |
| --- | --- | --- | --- | --- |
| AUCAGCUCGACAGGAUAUACAUCACUGCUUCGGCAGUGUAUCUUAAUAACAUGAGGAUCACCCAUGUAGAAGGGUCGAGCUGAU | 17.8 nM | 31.6 nM | – | – |
| GUCACUAGAGGAUAUACAAUGGUAUAUGAUCCUAGAGACAAACAUGAGGAUCACCCAUGUAGAAGGCUAGUAUU | 155 nM | 37.4 nM | – | – |
| GGAUGACAAAGUCAUCCAAUACGAACAUGAGGAUCACCCAUGUAGGAUAUGCAACACAAAGUGUUGCAGAAGGACAUGUGUCUU | 30.4 nM | 136 nM | – | – |
| GCAACGCCUGACAUGAGGAUCACCCAUGUUAGAUUGUUAUGUCAGGAUAUAGUCUAGAAACUAGACUAGAAGGGAUAUGUUGCU | – | – | 1010 nM | 161 nM |
| GAGUGACGAUUAGGAUAUAUAGUGAUAAUGAUAAUAGAAGGAAUUGACAUGAGGAUCACCCAUGUAGGACUAAUCCAGAGAGAG | – | – | 64.2 nM | 62.2 nM |
| AAGCCUAAUGAGAAGGUGUGUAUAAAUUAUAUACAAGGAUAUCGGUCGAGCGUGUUGACAUGAGGAUCACCCAUGUUGAGGCUU | – | – | 10.3 nM | 6.22 nM |
| UGCAUGGUAGGAUAUACGGAGCAUUAGGGUUUGUUAUGUGGACAUGAGGAUCACCCAUGUAGAAGGGCCGUGCU | 37.3 nM | 57.1 nM | – | – |
| GGAAAUCAUGUAGGAUAUGCAUGGCGAAGCUACGCAGAAGGACAUGAGGAUCACCCAUGUUAUAGCGUCCGAGAAAGGAUGCAA | 111 nM | 167 nM | – | – |
| AAAAGGUGAGGAUAUACAUGAGGAUCACCCAUGUAGAAAGGAAGUGUAAAAAAAAAGUGUAGAAGGCAUCAUGA | 58.7 nM | 60.6 nM | – | – |
| UCAUCAACGGGCGGGUCGGUUGGACAUGAGGAUCACCCAUGUAGAAGGACCGGUGGACUCCGCCGGUAGGAUAUACAUUUGGUG | 41.6 nM | 30.1 nM | – | – |
| GGACCGCGCAGAGUUGGCGGUCGGCAGGAUAUGACAUGAGGAUCACCCAUGUGAACUCCAUUGGGUCAGAAGGGCCACGACACA | 22.4 nM | 107 nM | – | – |
| UAUCGGGUGCGACUCGCAAGAGGGACAGAAGGCCAUCGACAUGAGGAUCACCCAUGUAACGAAAUGGAGGAUAUGUCUGGUCGA | – | – | 27.5 nM | 5.65 nM |
| UGUAUGGACAGAGGAUAUGCCGAUAGGAUCUACUAUCGAAGAAUCCUCACAUGAGGAUCACCCAUGUAGAAGGCUGUCCAUACU | 25.3 nM | 150 nM | – | – |
| CCAGAGAUAUGAGGAUAUCGAGUGGAAUACACUCGAGAAGGCAUGUGAAAACAUGAGGAUCACCCAUGUAUGAUCUACUCUGGA | – | – | 52.2 nM | 24.4 nM |
| AUGAGUAAAGCAGGAUAUCUAUUGUCUCUGUAACAUGAGGAUCACCCAUGUAGAGAAGGGCUAAGUCUUACUCUUCGGAGUUGA | 14.2 nM | 13.7 nM | – | – |
| AAAGGUACAGGAUAUGCGUGGAAAAAGUGUAUUCAAAAAAAACAUGAGGAUCACCCAUGUAGAAGGGUACCAAA | 81 nM | 269 nM | – | – |
| UGUUGUAUUACAGGAUAUCUAGUAUUAUUAUUUAGAGAAGGGUAUUCACAUGAGGAUCACCCAUGUAUAUACGAGGAAGUUGUG | – | – | 38.2 nM | 40.1 nM |
| CUAUAUAUAUGAGGAUAUCUAUAUCCAACAUGAGGAUCACCCAUGUUGAGGAUCACCCAUGUAAAGGAGAAGGCAUAUAUAUAG | – | – | 43.2 nM | 14.9 nM |
| AAAAUCUAUAGAGGAUAUCCAUACACUGCAUACGGAGAAGGCUAACAAUCAUGAGGACAUGAGGAUCACCCAUGUUGUGACCAU | – | – | 19.9 nM | 13.6 nM |
| AAAAAUGGAGGAUAUACAUGAGGAUCACCCAUGUGUGGCUAUACUAUGUGCUCGUCAGGUAGAAGGCCAAAAAA | 31.2 nM | 59.2 nM | – | – |
| UAAUGUAUAUAGGAUAUCUAGCUGGAUACAGCUAGAGAAGGAUGUACAUGAGGAUCACCCAUGUAAAUCGAUCA | 23.2 nM | 55.7 nM | – | – |
| ACCAAUGCAGGAUAUACAUGAGGAUCACCCAUGUAUAACCUACAUAGGUGAUCCUCAUGUAGAAGGGCAUUGGA | 12.8 nM | 10 nM | – | – |
| UAGAAGUCAGGAUAUCCAUGGCGGCACUUGCGUGGUGGCGUGGAGAAGGGACAUGAGGAUCACCCAUGUAAAGG | 148 nM | 174 nM | – | – |
| CCUUUGAAGAUCCUGGUUUUCGACAUGAGGAUCACCCAUGUGCAGGAUAUCGUGCCGGUGCUGUGCGAGAAGGGCAGUCUCAGC | 15.1 nM | 17.9 nM | – | – |

| Sequence | apparent Kd [1] | apparent Kd [2] | apparent Kd [3] | apparent Kd [4] |
| --- | --- | --- | --- | --- |
| AGCUGUGGCAGAGGAUAUACCUCAAUAAUCCAUUGCAAAUAGCGAUGGACAUGAGGAUCACCCAUGUAGAAGGCUGUCUCAGCA | 323 nM | 733 nM | – | – |
| UCAUUUCUGUAAGGAUAUAUAAACAUGACGAUACAUGAGGAUCACCCAUGUGUAGAAGGUACAAAUACAUAUAAUGCAAUGUUC | 14.8 nM | 12.9 nM | – | – |
| ACUAUACGAGGAUAUGCUGUCAGUACUCCGAGGUUAGUUUGACAUGAGGAUCACCCAUGUAGAAGGCGUUUACU | 24.8 nM | 22.2 nM | – | – |
| GCGUCCCGCAGAGGAUAUGUUGUUCCGCCUACAUGAGGAUCACCCAUGUCAAAGGGCUGAUCCCGACAGAAGGCUGAAGGAUAC | – | – | 130 nM | 138 nM |
| AUCAGCUCGUCAGGAUAUACGUCACUGCGUCAGCAGUGUAGUAAGAUCACAUGAGGAUCACCCAUGUAGAAGGGACGAGCUGAU | 5.55 nM | 12 nM | – | – |
| CCAGCGAGUGUGAGGAUAUGCUGGUCCUUGGAUCAGCAGAAGGCACAUGAGGAUCACCCAUGUGAGGACGUUGG | 28.2 nM | 248 nM | – | – |
| AAUUAGGUCACAGGAUAUACAACAUCCAAUGCUGUAGAAGGGUGUCACAAUCAUAGCUGACAUGAGGAUCACCCAUGUAUCCAC | – | – | 202 nM | 106 nM |
| AAUAACAGAGGAUAUACUAUUUUAUGUGUUUAUUGUUUUGAACAUGAGGAUCACCCAUGUAGAAGGCUGAUUGA | 47.8 nM | 56.3 nM | – | – |
| AGUUCUUGUGAAGGAUAUACGGCGGGUCGCGCAGUAGAAGGUCACAUGAGGAUCACCCAUGUCGACAAUGUGCAGUAUCGACAA | 135 nM | 271 nM | – | – |
| CCUUUGAAGAUCCUAAAUUUCGACAUGAGGAUCACCCAUGUGCAGGAUAUCGUGCCAGUGAUGUACGAGAAGGGCCGUCUCUGC | 160 nM | 155 nM | – | – |
| CCAUGUUAGCAGGAUAUGCAAUUAUUCUUUUACGCAGAAGGGCUUACAUGAGGAUCACCCAUGUAACAUUUCAU | 18.4 nM | 77.8 nM | – | – |
| CGCACUGAUAGAGGAUAUGUUUUACAUGAGGAUCACCCAUGUGUACAAGGAUCAAUAUAUUAGUAACAGAAGGCUAUUAGUGCG | 24.7 nM | 21.5 nM | – | – |
| CGCGAUGCGGUUGGCCCUGGGCGAGAGGAUAUGGGCAGCGAGACAUGAGGAUCACCCAUGUUUUCUCAGAAGGCUCGAGCAGGC | – | – | 181 nM | 17.1 nM |
| AACCUAUUACAGAAGGCCAGCUACAUGAGGAUCACCCAUGUCGAGUCAUGGAGGAUAUGUAGUAAUUUACACGCGGGUGAGUAC | – | – | 51.6 nM | 6.25 nM |
| GUGUAGAGAGGAUAUACAUGAGGAUCACCCAUGUGAAUAAGAUAGAAUAAGAUAAAGUGUAGAAGGCUUAGUGU | 33.5 nM | 25.9 nM | – | – |
| GGAUCCGCUUCCGCCACAUGAGGAUCACCCAUGUGUAUGAACAGAAGGGCGACCUCAAAGAGGGCGCAGGAUAUGUACUCGUAC | – | – | 78.3 nM | 48.6 nM |
| GUAGCUAUCGGAGGAUAUUCAUGAUACAUGAGGAUCACCCAUGUUAAAUUGGGAGAAGGCCGAUAGCUACAAGAGCGAAAGCUC | – | – | 14.8 nM | 5.54 nM |
| AGGAAACAUGAGGAUCACCCAUGUAAAAGGUGGUUAGGAUAUGCAAAAAGAAAAAGAAAAGCAGAAGGGACAAGAA | – | – | 561 nM | 635 nM |
| CGGGUGGUCCUCCGGGAUUGGACACAGGAUAUCCGCGAAAACAUGAGGAUCACCCAUGUAUAUGAGGAGAAGGGUGGACGAAGA | – | – | 56.2 nM | 15.6 nM |
| AAUGUUUGAUUCCACUUAUACAUGAGGAUCACCCAUGUUAUCGAGGAUAUGCAUUAAAGUGUUUAGCAGAAGGCGAUGUAAUUG | 7.42 nM | 23.6 nM | – | – |
| GAGCUGCAGACAGGAUAUGAGACCGCCACGGUCUCAGAAGGGUCAUGUUCUACAUGAGGAUCACCCAUGUCGGACAGCUCGAAG | – | – | 140 nM | 11.8 nM |
| CAUUGACAUGAGGAUCACCCAUGUCAGGAUAUGCUUCAUGACACGAAAGUGUCAUGAAGCAGAAGGGACAUGCC | 19.4 nM | 31.8 nM | – | – |
| ACAUGUAAUGUAGGAUAUUUUACACAUGAGGAUCACCCAUGUGACCAGAGGCUUUGCUAUGAGUAAAAGAAGGGUAUGUACAUG | 61.8 nM | 60.4 nM | – | – |
| CAGCGAAAGCUGAAUCUGUAGAGAGAGGAUAUACAAGAUAUCAUCCAUACAUGAGGAUCACCCAUGUAGAAGGCUCUCUACAGU | 5.03 nM | 7.23 nM | – | – |
